Laboratory results reported in ChEMBL document CHEMBL1140227, “Histone deacetylase inhibitors through click chemistry” (J Med Chem, 2008).

Experiments:
Type in all cases: functional
MCF7 = experiment: Growth inhibition of human MCF7 cells at 10 uM relative to control; conditions: values are per cent of control
Outline: (§1)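 Single-dose preliminary screen in the NCI human cancer cell line panel, run by the NIH. Percent inhibition of cell line growth was calculated by comparison with untreated samples.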

SW-620 = experiment: Growth inhibition of human SW620 cells at 10 uM relative to control; conditions: values are per cent of control
Outline: (§2)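 Single-dose NCI human tumour cell line screen, run by the NIH. Percent inhibition of cell line growth was calculated by comparison with untreated samples.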

HCC 2998 = experiment: Growth inhibition of human HCC2998 cells at 10 uM relative to control; conditions: values are per cent of control; outline: as §1
NCI-H460 = experiment: Growth inhibition of human NCI-H460 cells at 10 uM relative to control; conditions: values are per cent of control; outline: as §1
cells [1] = conditions: Homo sapiens, Cancer cell lines
cells [2] = conditions: Homo sapiens, Cancer cell lines; remark: listed apart in the source
EKVX = experiment: Growth inhibition of human EKVX cells at 10 uM relative to control; conditions: values are per cent of control; outline: as §1
NCI/ADR-RES = experiment: Growth inhibition of human NCI/ADR-RES cells at 10 uM relative to control; conditions: values are per cent of control; outline: as §1
OVCAR-8 = experiment: Growth inhibition of human OVCAR8 cells at 10 uM relative to control; conditions: values are per cent of control; outline: as §1
cells [3] = conditions: Homo sapiens, Cancer cell lines; remark: listed apart in the source
Malme-3M = experiment: Growth inhibition of human MALME-3M cells at 10 uM relative to control; conditions: values are per cent of control; outline: as §1
SNB-75 = experiment: Growth inhibition of human SNB75 cells at 10 uM relative to control; conditions: values are per cent of control; outline: as §2
CAKI-1 = experiment: Growth inhibition of human Caki1 cells at 10 uM relative to control; conditions: values are per cent of control; outline: as §1
SF-268 = experiment: Growth inhibition of human SF268 cells at 10 uM relative to control; conditions: values are per cent of control; outline: as §1
U-251 = experiment: Growth inhibition of human U251 cells at 10 uM relative to control; conditions: values are per cent of control; outline: as §2
UACC-257 = experiment: Growth inhibition of human UACC257 cells at 10 uM relative to control; conditions: values are per cent of control; outline: as §2
HCT-15 = experiment: Growth inhibition of human HCT15 cells at 10 uM relative to control; conditions: values are per cent of control; outline: as §1
NCI-H522 = experiment: Growth inhibition of human NCI-H522 cells at 10 uM relative to control; conditions: values are per cent of control; outline: as §1
SN12C = experiment: Growth inhibition of human SN12C cells at 10 uM relative to control; conditions: values are per cent of control; outline: as §1
ACHN = experiment: Growth inhibition of human ACHN cells at 10 uM relative to control; conditions: values are per cent of control; outline: as §1
UACC-62 = experiment: Growth inhibition of human UACC62 cells at 10 uM relative to control; conditions: values are per cent of control; outline: as §2
K562 = experiment: Growth inhibition of human K562 cells at 10 uM relative to control; conditions: values are per cent of control; outline: as §1
SK-MEL-2 = experiment: Growth inhibition of human SK-MEL-2 cells at 10 uM relative to control; conditions: values are per cent of control; outline: as §1
SK-MEL-5 = experiment: Growth inhibition of human SK-MEL-5 cells at 10 uM relative to control; conditions: values are per cent of control; outline: as §1
T47D = experiment: Growth inhibition of human T47D cells at 10 uM relative to control; conditions: values are per cent of control; outline: as §2
NCI-H226 = experiment: Growth inhibition of human NCI-H226 cells at 10 uM relative to control; conditions: values are per cent of control; outline: as §1
M14 = experiment: Growth inhibition of human M14 cells at 10 uM relative to control; conditions: values are per cent of control; outline: as §1
COLO 205 = experiment: Growth inhibition of human COLO205 cells at 10 uM relative to control; conditions: values are per cent of control; outline: as §1
LOX IMVI = experiment: Growth inhibition of human LOXIMVI cells at 10 uM relative to control; conditions: values are per cent of control; outline: as §1
NCI-H322M = experiment: Growth inhibition of human NCI-H322M cells at 10 uM relative to control; conditions: values are per cent of control; outline: as §1
HT-29 = experiment: Growth inhibition of human HT-29 cells at 10 uM relative to control; conditions: values are per cent of control; outline: as §1
BT-549 = experiment: Growth inhibition of human BT549 cells at 10 uM relative to control; conditions: values are per cent of control; outline: as §1
KM12 = experiment: Growth inhibition of human KM12 cells at 10 uM relative to control; conditions: values are per cent of control; outline: as §1

Compound `O=C(/C=C/c1cn(C/C=C/c2ccccc2)nn1)NO` has a growth, % of control at 10 µM (MCF7) of 13.6%, a growth, % of control at 10 µM (SW-620) of -61.5% and a growth, % of control at 10 µM (HCC 2998) of -1.33%. The growth, % of control at 10 µM (NCI-H460) was 7.36%, the inhibition at 10 µM (cells [1]) was 1% and the growth percent at 10 µM (cells [2]) was -20%. For the same compound, the growth, % of control at 10 µM (EKVX) was 23.7%, the growth, % of control at 10 µM (NCI/ADR-RES) was -14.2% and the growth, % of control at 10 µM (OVCAR-8) was 1.24%. For the same compound, the inhibition at 10 µM (cells [3]) was 1%, the growth, % of control at 10 µM (Malme-3M) was -28.7% and the growth, % of control at 10 µM (SNB-75) was 16.7%. For the same compound, the growth, % of control at 10 µM (CAKI-1) was 7.42%, the growth, % of control at 10 µM (SF-268) was -0.08% and the growth, % of control at 10 µM (U-251) was -89.9%. It also gave a growth, % of control at 10 µM (UACC-257) of -32.1%, a growth, % of control at 10 µM (HCT-15) of 9.7% and a growth, % of control at 10 µM (NCI-H522) of 8.32%. It also gave a growth, % of control at 10 µM (SN12C) of 25%, a growth, % of control at 10 µM (ACHN) of -51.2% and a growth, % of control at 10 µM (UACC-62) of -71.2%. It also gave a growth, % of control at 10 µM (K562) of -10.9%, a growth, % of control at 10 µM (SK-MEL-2) of -51.7% and a growth, % of control at 10 µM (SK-MEL-5) of -79%. The growth, % of control at 10 µM (T47D) was -11.9%, the growth, % of control at 10 µM (NCI-H226) was 23.7% and the growth, % of control at 10 µM (M14) was 1.63%. For the same compound, the growth, % of control at 10 µM (COLO 205) was -75.7%, the growth, % of control at 10 µM (LOX IMVI) was -72.6% and the growth, % of control at 10 µM (NCI-H322M) was 9.59%. The growth, % of control at 10 µM (HT-29) was 12%, the growth, % of control at 10 µM (BT-549) was 43.3% and the growth, % of control at 10 µM (KM12) was 8.61%.
